The source of these data is ChEMBL document CHEMBL1142211 (Antimicrob Agents Chemother, 2007).

≈ marks a conversion by molar mass, not a printed value. Calls of active or inactive are those of the source.

For data set [1], the system named is Mycobacterium tuberculosis. The data set can be described thus: Antimicrobial activity against Mycobacterium tuberculosis H37Rv infected in mouse J774A.1 macrophages. It is filed as functional. Summed up:
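J774A.1 macrophages were infected with H37Rv (MOI 1:8, macrophage:bacilli) and exposed to drug at 32 to 0.5 mg/liter for 3 days. Intracellular MIC is the minimal concentration giving a static effect after 3 days. Efficacy is the log10 CFU/ml reduction over the assay period.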

Data set [2] in a line: Cmax in BALB/c mouse at 37.5 to 2400 mg/kg, po. Type of data set: ADME, organism-based. On the set-up: dose 37.5-2400 mg/kg, route oral. To be noted: in vivo. Summed up:
(§1)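 Uninfected mice received single ascending oral gavage doses as suspensions in 0.25% (wt/vol) carboxymethylcellulose at 10 ml/kg. Plasma was taken by retro-orbital puncture from 0.08 to 50 h after dosing, with 3 animals per time point. Drug was measured by HPLC-UV or LCMS, and parameters were derived by noncompartmental analysis.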

Data set [3] has as its system Mycobacterium tuberculosis. The data set can be described thus: Antimicrobial activity against Mycobacterium tuberculosis […] on day 7. Type of data set: functional. Summed up: (§2)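 H37Rv broth cultures were incubated with a range of drug concentrations. Viable CFU were counted by plating on Middlebrook 7H11 agar after 1, 7 and 14 days. Bactericidal effect is calculated against the initial inoculum before drug addition, as the mean of triplicates.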

Data set [4] has as its system Mycobacterium tuberculosis. Description: Antimicrobial activity against Mycobacterium tuberculosis H37Rv in 7H9 broth. It is filed as functional. A digest of the protocol: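 Broth microdilution against H37Rv over 256 to 0.01 mg/liter. MIC is the lowest concentration with no visible turbidity.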
Data set [5] is described as follows: AUC(0-infinity) in BALB/c mouse at 37.5 to 2400 mg/kg, po. Type of data set: ADME, organism-based. On the set-up: dose 37.5-2400 mg/kg, route oral. To be noted: plasma. Summed up: as §1
The subject of data set [6] is Mycobacterium tuberculosis. Description: Bactericidal activity in Mycobacterium tuberculosis H37Rv on day 14. It is filed as functional, organism-based. Summed up: as §2
In data set [7] the test system is Mycobacterium tuberculosis. Description: Bactericidal activity in Mycobacterium tuberculosis H37Rv on day 7. Type of data set: functional. A digest of the protocol:
as §2

Data set [8] relates to Mycobacterium tuberculosis. The data set can be described thus: Bactericidal activity in Mycobacterium tuberculosis H37Rv on day 1. Type of data set: functional, organism-based. Summed up:
as §2

The test system of another data set is Plasma. The data set can be described thus: Fraction unbound ligand in mouse plasma at 0.01 to 10 mg/litre. Type of data set: ADME, cell-free. Summed up:
(§3)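 Mouse plasma protein binding was measured by equilibrium dialysis across cellulose acetate membranes (12,000 to 14,000 MW cutoff). Drug was quantified by HPLC-UV or LCMS. Each concentration was run in duplicate and the mean reported.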

Data set [9] can be described thus: AUC(0-infinity) in BALB/c mouse at 6 to 400 mg/kg, po. It is filed as ADME, organism-based. Details: dose 6-400 mg/kg, route oral. To be noted: plasma. A digest of the protocol: as §1
The test system of data set [10] is Mus musculus. The data set can be described thus: Drug level in Mycobacterium tuberculosis infected BALB/c mouse model at 38 to 19000 mg/kg, po. Details: dose 38-19000 mg/kg, route oral. Type of data set: ADME, organism-based. The following applies: in vivo.
In data set [11] the test system is Mycobacterium tuberculosis. The data set can be described thus: Reduction of Mycobacterium tuberculosis H37Rv in orally dosed BALB/c mouse lung. Type of data set: functional. Summed up: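 BALB/c mice were infected by low-dose aerosol with H37Rv. Oral dosing started 4 weeks later and ran for 4 weeks (3 weeks for one agent), using fractionated regimens with 3 mice per regimen and saline controls. Lungs were homogenized 24 h after the end of treatment and plated on 7H11 agar with 10% ADC at 37°C in 5% CO2 for 3 weeks. The read-out is log10 CFU/lung.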

Data set [12] in a line: Cmax in BALB/c mouse at 6 to 400 mg/kg, po. It is filed as ADME, organism-based. The following applies: in vivo. Details: dose 6-400 mg/kg, route oral. A digest of the protocol: as §1
Data set [13] relates to Mus musculus. The data set can be described thus: Drug level in Mycobacterium tuberculosis infected BALB/c mouse model at 225 to 115000 mg/kg, po. On the set-up: dose 225-115000 mg/kg, route oral. It is filed as ADME, organism-based. To be noted: in vivo.
Data set [14] is described as follows: Ratio of fraction Cmax in Mycobacterium tuberculosis infected BALB/c mouse to MIC in Mycobacterium tuberculosis infected BALB/c mouse model at 225 to 115000 mg/kg, po. Details: dose 225-115000 mg/kg, route oral. To be noted: in vivo. It is filed as ADME, organism-based. Summed up:
(§4)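 Free Cmax and free AUC were derived from single-dose mouse plasma PK after conversion to unbound concentrations using each agent's binding equation, then divided by the broth MIC. Values for the fractionation regimens were estimated from the dose relationship.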

The nature of data set [15]: Toxicity in Mycobacterium tuberculosis infected BALB/c mouse model at 225 to 115000 mg/kg, po. To be noted: in vivo. Type of data set: organism-based. On the set-up: dose 225-115000 mg/kg, route oral.
Data set [16] in a line: Half life in BALB/c mouse at 37.5 to 2400 mg/kg, po. On the set-up: dose 37.5-2400 mg/kg, route oral. The following applies: in vivo. Type of data set: ADME, organism-based.
Data set [17] in a line: Ratio of fraction AUC in Mycobacterium tuberculosis infected BALB/c mouse to MIC in Mycobacterium tuberculosis infected BALB/c mouse model at 225 to 115000 mg/kg, po. The following applies: in vivo. Type of data set: ADME, organism-based. Details: dose 225-115000 mg/kg, route oral. A digest of the protocol: as §4
The test system of data set [18] is Mycobacterium tuberculosis. The data set can be described thus: Ratio of fraction Cmax in Mycobacterium tuberculosis infected BALB/c mouse to MIC in Mycobacterium tuberculosis infected BALB/c mouse model at 31 to 50000 mg/kg, po. The following applies: dose mg/kg 31-50000. Type of data set: functional. A digest of the protocol:
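Unbound peak plasma level was divided by broth MIC. […] It was converted to free drug by a Boltzman fit of equilibrium-dialysis mouse plasma binding. Values for the fractionated regimens given to aerosol-infected mice were estimated from the dose–fCmax/MIC relationship.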

Data set [19] can be described thus: Half life in BALB/c mouse at 5 to 1000 mg/kg, po. Details: dose 5-1000 mg/kg, route oral. To be noted: in vivo. Type of data set: ADME, organism-based. A digest of the protocol:
as §1

The nature of data set [20]: Fraction unbound ligand in mouse plasma at 0.01 to 50 mg/litre. It is filed as ADME, cell-free. A digest of the protocol:
as §3

Data set [21] can be described thus: Ratio of fraction AUC in Mycobacterium tuberculosis infected BALB/c mouse to MIC in Mycobacterium tuberculosis infected BALB/c mouse model at 31 to 50000 mg/kg, po. The following applies: dose mg/kg 31-50000. Type of data set: functional. Summed up: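 Estimated from oral single-ascending-dose PK in uninfected BALB/c mice (gavage, 0.25% CMC suspension; plasma sampled 0.08–50 h, 3 mice/time point; HPLC-UV/LCMS). Total AUC0-∞ was made unbound using a protein-binding fit from mouse-plasma equilibrium dialysis, then divided by broth MIC over 576 h/24 h (SPX: 432 h/24 h). Values were interpolated from dose relationships for dose-fractionation regimens in aerosol-infected mice.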

The test system of data set [22] is Mus musculus. The data set can be described thus: Drug level in Mycobacterium tuberculosis infected BALB/c mouse model at 31 to 50000 mg/kg, po. The following applies: in vivo. On the set-up: dose 31-50000 mg/kg, route oral. Type of data set: ADME, organism-based.
Data set [23] in a line: AUC(0-infinity) in BALB/c mouse at 5 to 1000 mg/kg, po. Details: dose 5-1000 mg/kg, route oral. To be noted: plasma. Type of data set: ADME, organism-based. Summed up:
as §1

Data set [24] is described as follows: Cmax in BALB/c mouse at 5 to 1000 mg/kg, po. It is filed as ADME, organism-based. On the set-up: dose 5-1000 mg/kg, route oral. The following applies: in vivo. A digest of the protocol: as §1

Turning to `O=C(O)c1cn(C2CC2)c2cc(N3CCNCC3)c(F)cc2c1=O` [CIPROFLOXACIN], the MIC amounted to 4 µg/mL (≈ 12.1 µM) in data set [1] and 0.5 µg/mL (≈ 1.51 µM) in data set [4]. In data set [2], the Cmax turned out to be 1200 ng/mL. The log10CFU/ml is 3 in data set [3] and 3.2 in data set [7]. This compound also registered an AUC(0-inf) in data set [5] of 29000 ng·h/mL. Moreover, the outcome in data set [6] and in [8] was Active.

In the data set with Plasma, `COc1c(N2C[C@@H]3CCCN[C@@H]3C2)c(F)cc2c(=O)c(C(=O)O)cn(C3CC3)c12` [MOXIFLOXACIN] displayed a Fu of 0.077. This compound yielded an area under the curve AUC(0-inf) in [9] of 25000 ng·h/mL. Besides, the MIC stood at 1 µg/mL (≈ 2.49 µM) in data set [1] and 0.5 µg/mL (≈ 1.25 µM) in data set [4]. Besides, the log10CFU/ml in data set [3] stood at 3. Also, the “T>MIC” value with Mus musculus [10] amounted to 0%. The compound also displayed a Log10 cfu in data set [11] of 3.2. For the same compound, the result in [6], in [7] and in data set [8] was Active. For the same compound, the highest level in [12] (Cmax) was 380 ng/mL.

For `CC1COc2c(N3CCN(C)CC3)c(F)cc3c(=O)c(C(=O)O)cn1c23` (configuration not stated) [OFLOXACIN], the “T>MIC” value in the data set with Mus musculus [13] stood at 0%. For the same compound, the values for the MIC in [1] and in data set [4] were 2 µg/mL (≈ 5.53 µM) and 0.5 µg/mL (≈ 1.38 µM), respectively. Further, the Ratio in [14] came to 1. Also, in data set [2], the Cmax amounted to 1700 ng/mL. This compound also returned a 50% lethal dose (LD50) in data set [15] of 3000 mg/kg. Moreover, the log10CFU/ml in data set [3] was 3. This compound also gave a half-life in [16] of 4.93 h. Further, the total exposure AUC(0-inf) in [5] was 29000 ng·h/mL. This compound also returned a Log10 cfu in [11] of 1.5. In addition, the outcome in data set [6], in data set [7] and in data set [8] was Active. Also, the RatioAUC/MIC in data set [17] is given as 2.

For `C[C@@H]1CN(c2c(F)c(N)c3c(=O)c(C(=O)O)cn(C4CC4)c3c2F)C[C@H](C)N1` [SPARFLOXACIN], in data set [18], the Ratio was found to be 4. For the same compound, the half-life in [19] was 9.8 h. In data set [20], the unbound share (fraction unbound) worked out at 0.26. For the same compound, in data set [21], the RatioAUC/MIC was 3. The MIC in data set [1] worked out at 2 µg/mL (≈ 5.1 µM); in [4] it was 0.1 µg/mL (≈ 0.255 µM). The log10CFU/ml in data set [3] is recorded as 3. Further, in the data set with Mus musculus [22], the “T>MIC” value is 10%. In data set [23], this compound showed a total exposure AUC(0-inf) of 43000 ng·h/mL. Also, the Log10 cfu in data set [11] was found to be 1.4. In addition, the result in [6], in data set [7] and in [8] was Active. This compound yielded a Cmax in [24] of 750 ng/mL.
